In PMC6977399 (Clinical Pharmacology and Therapeutics, 2019):

Columns and labels:
OATP1B3 = molecular target: T1, OATP1B3 (Homo sapiens, UniProt Q9NPD5); assay: Inhibition of OATP1B3-mediated CCK-8 uptake in HEK293 cells; format: in vitro ADME
T1 sequence (Q9NPD5 1-702): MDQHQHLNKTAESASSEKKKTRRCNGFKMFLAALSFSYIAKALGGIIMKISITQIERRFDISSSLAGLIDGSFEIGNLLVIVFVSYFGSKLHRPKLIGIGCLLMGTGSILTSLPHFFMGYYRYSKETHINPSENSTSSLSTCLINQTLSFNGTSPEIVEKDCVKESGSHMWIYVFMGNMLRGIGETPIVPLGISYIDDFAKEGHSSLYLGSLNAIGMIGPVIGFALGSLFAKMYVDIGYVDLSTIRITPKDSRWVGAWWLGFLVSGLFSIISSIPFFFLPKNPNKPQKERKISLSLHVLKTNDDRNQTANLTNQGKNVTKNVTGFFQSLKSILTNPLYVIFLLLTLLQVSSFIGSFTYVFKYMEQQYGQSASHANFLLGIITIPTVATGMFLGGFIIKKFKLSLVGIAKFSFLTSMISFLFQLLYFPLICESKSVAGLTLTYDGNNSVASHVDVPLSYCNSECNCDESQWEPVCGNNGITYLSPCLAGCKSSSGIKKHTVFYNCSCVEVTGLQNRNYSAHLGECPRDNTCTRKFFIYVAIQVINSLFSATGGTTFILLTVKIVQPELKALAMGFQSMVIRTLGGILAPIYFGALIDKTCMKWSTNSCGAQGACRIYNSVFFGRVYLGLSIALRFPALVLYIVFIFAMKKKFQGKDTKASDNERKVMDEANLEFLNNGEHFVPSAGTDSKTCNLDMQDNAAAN

human OAT3 = molecular target: T2, human OAT3 (Homo sapiens, UniProt Q8TCC7); assay: Inhibition of OAT3-mediated estrone-3-sulfate uptake in HEK293 cells; format: in vitro ADME
T2 sequence (Q8TCC7 1-542): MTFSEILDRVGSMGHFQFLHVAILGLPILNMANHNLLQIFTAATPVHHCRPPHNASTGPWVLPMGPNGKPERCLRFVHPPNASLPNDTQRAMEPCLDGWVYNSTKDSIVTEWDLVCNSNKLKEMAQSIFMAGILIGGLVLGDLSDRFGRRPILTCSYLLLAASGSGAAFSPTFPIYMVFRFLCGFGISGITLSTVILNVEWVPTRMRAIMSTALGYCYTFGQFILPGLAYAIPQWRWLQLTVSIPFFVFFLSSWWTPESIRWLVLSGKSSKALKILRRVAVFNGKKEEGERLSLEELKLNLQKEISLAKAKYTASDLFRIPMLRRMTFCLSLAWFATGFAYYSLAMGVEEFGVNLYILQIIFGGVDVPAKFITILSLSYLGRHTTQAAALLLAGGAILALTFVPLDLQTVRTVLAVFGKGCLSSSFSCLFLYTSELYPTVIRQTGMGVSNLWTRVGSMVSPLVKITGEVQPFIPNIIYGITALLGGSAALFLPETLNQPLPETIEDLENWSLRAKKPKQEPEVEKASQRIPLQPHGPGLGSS
Procedure, shortened: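 HEK293 cells stably expressing human OAT3, with mock-transfected HEK293 as control cells. Uptake was run at 37°C in HK buffer (pH 7.4) with 1 μM ³H-estrone-3-sulfate plus test compound or DMSO vehicle. Cells were washed twice, lysed in 0.1 M NaOH, and counted by liquid scintillation. Transporter-specific uptake was taken as uptake in transfected cells minus uptake in control cells.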

CYP1A2 = molecular target: T3, CYP1A2 (Homo sapiens, UniProt P05177); assay: CYP inhibition in human liver microsomes; format: in vitro ADME; conditions: up to 50 μM
T3 sequence (P05177 1-516): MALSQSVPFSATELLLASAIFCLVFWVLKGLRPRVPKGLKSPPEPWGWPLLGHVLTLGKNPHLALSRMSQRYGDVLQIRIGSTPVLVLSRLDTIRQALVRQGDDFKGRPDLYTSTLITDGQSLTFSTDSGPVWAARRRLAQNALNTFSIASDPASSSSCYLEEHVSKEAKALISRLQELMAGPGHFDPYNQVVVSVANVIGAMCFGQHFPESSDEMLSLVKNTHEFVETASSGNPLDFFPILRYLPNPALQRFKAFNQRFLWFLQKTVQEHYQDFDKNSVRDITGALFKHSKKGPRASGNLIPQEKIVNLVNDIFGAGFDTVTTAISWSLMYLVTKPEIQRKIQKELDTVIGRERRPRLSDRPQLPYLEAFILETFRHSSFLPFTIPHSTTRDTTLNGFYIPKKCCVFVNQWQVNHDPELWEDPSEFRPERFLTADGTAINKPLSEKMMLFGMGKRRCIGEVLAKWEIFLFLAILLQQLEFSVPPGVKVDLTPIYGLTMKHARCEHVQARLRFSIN
Procedure, shortened: (§1)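 Reversible inhibition: test compound pre-incubated 10 min at 37°C with pooled human liver microsomes plus an isoform-selective probe substrate. Reaction started with NADPH (1.3 mM), then quenched with 3% formic acid in acetonitrile containing internal standard. CYP-specific metabolite formation measured by LC-MS/MS. Activity expressed as % control = (peak area ratio with compound / without compound) × 100.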

CYP2C19 = CYP2C19 (Homo sapiens, UniProt P33261); assay: CYP inhibition in human liver microsomes; format: in vitro ADME; conditions: up to 15 μM
CYP2C19, sequence (P33261 whole entry): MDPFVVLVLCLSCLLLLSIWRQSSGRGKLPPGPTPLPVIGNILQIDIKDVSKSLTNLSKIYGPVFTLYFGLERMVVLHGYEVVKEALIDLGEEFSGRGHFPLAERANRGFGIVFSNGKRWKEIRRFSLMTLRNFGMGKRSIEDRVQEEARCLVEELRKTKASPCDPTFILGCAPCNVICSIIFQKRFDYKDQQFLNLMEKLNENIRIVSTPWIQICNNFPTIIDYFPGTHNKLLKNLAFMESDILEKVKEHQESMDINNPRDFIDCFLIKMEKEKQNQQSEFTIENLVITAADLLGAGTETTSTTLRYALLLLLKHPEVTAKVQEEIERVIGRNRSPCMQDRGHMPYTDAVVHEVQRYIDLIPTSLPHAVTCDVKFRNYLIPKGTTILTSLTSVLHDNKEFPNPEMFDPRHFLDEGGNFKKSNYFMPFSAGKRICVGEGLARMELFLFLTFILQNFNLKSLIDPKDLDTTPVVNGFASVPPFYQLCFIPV
Procedure, shortened: as §1

CYP2D6 = CYP2D6 (Homo sapiens, UniProt P10635); assay: CYP inhibition in human liver microsomes; format: in vitro ADME; conditions: up to 15 μM
CYP2D6, sequence (P10635 whole entry): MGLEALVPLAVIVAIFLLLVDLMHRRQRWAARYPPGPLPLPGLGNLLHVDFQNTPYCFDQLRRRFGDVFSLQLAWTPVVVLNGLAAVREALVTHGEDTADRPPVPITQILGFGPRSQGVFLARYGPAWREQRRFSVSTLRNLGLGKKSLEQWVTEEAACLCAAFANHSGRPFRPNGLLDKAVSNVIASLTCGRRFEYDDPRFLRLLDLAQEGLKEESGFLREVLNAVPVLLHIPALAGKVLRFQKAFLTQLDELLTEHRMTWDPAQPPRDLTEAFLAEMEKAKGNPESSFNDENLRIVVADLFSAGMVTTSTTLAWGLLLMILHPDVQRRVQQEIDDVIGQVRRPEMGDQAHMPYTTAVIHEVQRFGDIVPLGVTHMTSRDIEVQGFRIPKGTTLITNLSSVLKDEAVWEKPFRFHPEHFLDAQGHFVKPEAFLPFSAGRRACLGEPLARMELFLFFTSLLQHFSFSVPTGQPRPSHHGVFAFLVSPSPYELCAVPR

CYP3A [1] = assay: Reversible CYP3A inhibition in human liver microsomes; format: in vitro ADME; conditions: MDZ and testosterone as probe substrates
Procedure, shortened: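 Test compound was pre-incubated for 10 min at 37°C with pooled human liver microsomes containing an isoform-selective substrate. Metabolite formation was expressed as % control activity, calculated as the peak area ratio with compound divided by the peak area ratio without compound, ×100.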

CYP3A [2] = assay: Time-dependent inhibition of CYP3A in human liver microsomes; format: in vitro ADME; conditions: for kinact: human
[3] = Fenebrutinib plasma exposure at 200 mg b.i.d. in the clinical DDI study; format: in vivo; conditions: human, oral, observed Cmax at steady-state, data not shown
[4] = phase I single-ascending and multiple-ascending dose studies; cited from earlier work
CYP3A [5] = conditions: 200 mg b.i.d.; based on MDZ AUC increase, weak > 1.25 to < 2-fold

C[C@H]1CN(C2COC2)CCN1c1ccc(Nc2cc(-c3ccnc(N4CCn5c(cc6c5CC(C)(C)C6)C4=O)c3CO)cn(C)c2=O)nc1 [fenebrutinib]
IC50 (OATP1B3): 7.15 µM | inhibition at 30 μM (OATP1B3; human, HEK293 cells stably expressing human OATP1B3, pH 7.4, probe CCK-8 (0.1 μM)): 86.7% | inhibition of OAT3 uptake transporter (human OAT3; at clinically relevant concentrations): no evidence of inhibition | influence on OAT3-mediated accumulation of estrone-3-sulfate (human OAT3; up to 30 μM, the highest concentration tested, HEK293 cells): did not influence | reversible or time-dependent inhibition of CYP1A2 (CYP1A2): No reversible or time‐dependent inhibition | reversible or time-dependent inhibition of CYP2C19 (CYP2C19): No reversible or time‐dependent inhibition | reversible or time-dependent inhibition of CYP2D6 (CYP2D6): No reversible or time‐dependent inhibition | reversible CYP3A inhibition (CYP3A [1]): no reversible CYP3A inhibition | kinact/Ki ratio, CYP3A (CYP3A [2]): 23.3 M⁻¹ s⁻¹ | time-dependent inhibition (TDI) of CYP3A (CYP3A [2]; MDZ and testosterone as probe substrates): TDI was observed | kinact (CYP3A [2]; probe midazolam (50 µM)): 0.00019 s⁻¹ | kinact (CYP3A [2]; probe testosterone (250 µM)): 0.00025 s⁻¹ | Cmax [3]: ~1000 nM | terminal half-life (t1/2) [4]: 4−10 hours | clinical classification as CYP3A inhibitor (CYP3A [5]): weak inhibitor
